Calls of active or inactive are those of the source. The rule behind the calls is not given here.
Tests used:
C3H 10T1/2 [1] = assay: Activation of 1650 bp mouse Ngn2 promoter activity expressed in mouse C3H10T1/2 cells at 100 uM incubated for 24 hrs by luciferase reporter gene assay relative to untreated control; format: cell-based
How it was run: (§1)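 C3H10T1/2 mesenchymal progenitor cells stably transfected with a luciferase reporter carrying the mouse Ngn2 promoter region (1650 bp). Cells were exposed for 24 h in 0.1% DMSO, with DMSO as negative control and baicalin (100 μM) as positive control. Luciferase output was read, n = 3, SD. Cytotoxicity to the same cells was measured in parallel by fluorimetric microculture assay (esterase hydrolysis of fluorescein diacetate).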

Mus musculus [2] = species: Mus musculus; assay: Induction of Ngn1 mRNA expression in mouse C17.2 cells at 20 uM incubated for 4 days by real-time RT-PCR method; format: functional, cell-based
How it was run: (§2)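 Mouse C17.2 neural stem cells were treated at 20 μM for 4 days, with baicalin (20 μM) as positive control. Total RNA was isolated and Ngn2, Ngn1, NeuroD2 and NT3 transcripts were quantified by real-time RT-PCR. mRNA levels were normalized to GAPDH; SD shown.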

Mus musculus [3] = species: Mus musculus; assay: Induction of cell differentiation of mouse C17.2 cells assessed as appearance of differentiated cell bodies; format: functional
Mus musculus [4] = species: Mus musculus; assay: Induction of Ngn2 mRNA expression in mouse C17.2 cells at 20 uM incubated for 4 days by real-time RT-PCR method; format: functional, cell-based; how it was run: as §2
C3H 10T1/2 [5] = assay: Activation of 1650 bp mouse Ngn2 promoter activity expressed in mouse C3H10T1/2 cells at 20 uM incubated for 24 hrs by luciferase reporter gene assay relative to baicalin; format: cell-based; how it was run: as §1
C3H 10T1/2 [6] = assay: Activation of 1650 bp mouse Ngn2 promoter activity expressed in mouse C3H10T1/2 cells at 2.5 to 20 uM incubated for 24 hrs by luciferase reporter gene assay; format: cell-based; how it was run: as §1
Mus musculus [7] = species: Mus musculus; assay: Induction of NeuroD2 mRNA expression in mouse C17.2 cells at 20 uM incubated for 4 days by real-time RT-PCR method; format: functional, cell-based; how it was run: as §2
Mus musculus [8] = species: Mus musculus; assay: Induction of NT3 mRNA expression in mouse C17.2 cells at 20 uM incubated for 4 days by real-time RT-PCR method; format: functional, cell-based; how it was run: as §2
C3H 10T1/2 [9] = assay: Activation of 1650 bp mouse Ngn2 promoter activity expressed in mouse C3H10T1/2 cells at 20 uM incubated for 24 hrs by luciferase reporter gene assay relative to untreated control; format: cell-based; how it was run: as §1

Row | Structure (SMILES) | fold change (FC) (C3H 10T1/2 [1]) | Activity (Mus musculus [2]) | Activity (Mus musculus [3]) | Activity (Mus musculus [4]) | fold change (FC) (C3H 10T1/2 [5]) | Activity (C3H 10T1/2 [6]) | Activity (Mus musculus [7]) | Activity (Mus musculus [8]) | fold change (FC) (C3H 10T1/2 [9])
1 | O=C(O)[C@H]1O[C@@H](Oc2cc3oc(-c4ccccc4)cc(=O)c3c(O)c2O)[C@H](O)[C@@H](O)[C@@H]1O | 1.5 |  |  |  |  |  |  |  | 
2 | OCc1cc(O)c2nc3ccccc3cc2c1 |  | Active | Active | Active | 1.9 | Dose-dependent effect | Active | Active | 2.8
3 | OCc1ccc2nc3c(O)cccc3cc2c1 |  | Active | Active | Active |  | inactive | Active | Active | 
4 | OCc1cc(O)c2nc3c(O)cccc3cc2c1 |  |  |  |  |  | inactive |  |  | 
